From PubChem
PGC1a acetyl inh = PGC1a acetylation modulation, inhibitor mode; U2OS PGC1a acetylation, AlphaScreen anti-acetyl-lysine; with virally co-expressed GCN5 acetyltransferase; inhibition, % at 15.6 µM; actives 0.17% (n = 350,000); AID 651687;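 active = every replicate shows inhibition of at least 40%; inconclusive = mean inhibition at least 40% but some replicate below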
SIRT5 inh = blocks human SIRT5 desuccinylation of peptide; Purified SirT5, succinyl-peptide AMC, trypsin-coupled fluorescence; Q9NXA8; AID 652115; actives 1.1% (n = 330,000); inhibition, % at 15 µM; in the data active = inhibition above about 15%; inconclusive = no clear call, values can overlap the other calls
Target sequence (Q9NXA8 whole entry, looked up): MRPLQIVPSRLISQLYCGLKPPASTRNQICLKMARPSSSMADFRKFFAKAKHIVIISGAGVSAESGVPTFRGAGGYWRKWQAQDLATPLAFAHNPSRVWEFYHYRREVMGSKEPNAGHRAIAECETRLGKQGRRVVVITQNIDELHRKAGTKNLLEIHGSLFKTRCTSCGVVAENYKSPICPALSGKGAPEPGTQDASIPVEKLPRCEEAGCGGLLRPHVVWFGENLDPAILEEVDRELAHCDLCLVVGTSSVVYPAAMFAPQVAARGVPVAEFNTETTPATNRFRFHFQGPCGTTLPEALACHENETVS
C2C12 statin = suppression of simvastatin myotoxicity. C2C12 myotubes + simvastatin, ATP luminescence, 48 h; scaled: DMSO 0, geranylgeraniol control 100. rescue of ATP level, % at 7.49 µM. actives 0.78% (n = 330,000);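 active = mean ATP rescue above about 67%, or every replicate alone reaching that limit, limit read from the data, passing the limit was not always enough; inconclusive = no clear call, values can overlap the other calls; inactive = mean under the limit and some replicate under it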;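 also: myotubes were challenged with 10 µM simvastatin during compound exposure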
DENV2 CPE = inhibitors of DENV2 cytopathic effect; DENV2-infected cells, cytopathic effect rescue, plate reader; CPE inhibition, % at 9.99 µM; actives 1.7% (n = 350,000); in the data active = CPE inhibition above about 20%, passing the limit was not always enough; inconclusive = no clear call, values can overlap the other calls; tested in BHK-21 cells
S100A4 MyoIIA = inhibitors of human S100A4 binding to myosin IIA peptide | P26447 | S100A4/TAMRA-MyoIIA peptide fluorescence polarization | inhibition, % at 10.7 µM | actives 0.14% (n = 360,000) | AID 652163;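 active = mean inhibition of at least 70% across replicates, with every replicate also reaching that level; inconclusive = mean inhibition reaches 70% but some replicates fall short; inactive = mean inhibition below 70%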
Target sequence (P26447 whole entry, looked up): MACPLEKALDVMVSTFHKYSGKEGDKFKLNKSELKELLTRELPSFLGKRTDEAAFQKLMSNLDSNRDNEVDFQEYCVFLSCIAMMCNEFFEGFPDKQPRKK
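Material: S100A4 monomer (human). Medium: Calcium-containing HEPES buffer, pH 7.2. Probe or stimulus: labelled myosin peptide probe, 5 nM. Compound dosing: one concentration per compound. Timing: polarization read 5 min after assay mix addition, stable 5–60 min. Benchmarks: DMSO as neutral control, TFP as positive control.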
Hits are given with their value; i = inactive; ? = inconclusive; nt = no result shown. Only some compounds are listed: those with a hit (about 2.9% of all), similar ones and a draw of the others.

SMILES | PGC1a acetyl inh | SIRT5 inh | C2C12 statin | DENV2 CPE | S100A4 MyoIIA
COc1ccc(S(=O)(=O)Nc2ccc3c(c2)C(=O)N([C@@H](C)CO)C[C@H](C)[C@H](CN(C)S(=O)(=O)c2ccc(Cl)cc2)OCCCC[C@@H](C)O3)cc1 | i | 22.0 | nt | i | i
O=C(C[C@@H]1C[C@@H]2c3cc(NC(=O)c4ccc5c(c4)OCO5)ccc3O[C@@H]2[C@@H](CO)O1)NCc1cccc(F)c1 | i | i | i | i | i
COc1cc(OC)c(NS(=O)(=O)c2cc(C(=O)OCC(=O)NCC3CCCO3)ccc2OC)cc1Cl (centres undefined) | i | 31 | nt | i | i
O=C(/C=C/c1c(F)cccc1Cl)c1ccc(F)cc1 | i | nt | 128.8 | nt | nt
COc1ccc(C#Cc2ccc3c(c2)[C@@H]2[C@@H](CCN2C(=O)C2CCC2)[C@@H](CO)N3)cc1 | i | i | nt | i | i
COc1ccc(S(=O)(=O)N(C)C[C@@H]2OCCCC[C@H](C)Oc3ccc(NS(=O)(=O)c4ccc(Cl)cc4)cc3C(=O)N([C@H](C)CO)C[C@H]2C)cc1 | i | i | nt | i | i
C=CCSc1nnc(-c2cc3c(s2)-c2ccccc2CC3)o1 | i | nt | 146 | nt | nt
C[C@@H]1CCCCO[C@H](CN(C)S(=O)(=O)c2ccc(Cl)cc2)[C@@H](C)CN([C@@H](C)CO)C(=O)c2cc(NS(=O)(=O)c3cccs3)ccc2O1 | i | i | nt | 69 | i
C[C@H]1CN([C@@H](C)CO)S(=O)(=O)c2ccc(C3=CCCC3)cc2O[C@@H]1CN(C)Cc1cccc(C(=O)O)c1 | i | i | i | i | i
C[C@@H]1CN([C@@H](C)CO)C(=O)c2cc(NC(=O)Nc3ccc(C(F)(F)F)cc3)ccc2O[C@@H](C)CCCCO[C@@H]1CN(C)Cc1ccccc1 | i | i | nt | 127 | i
CCOC1=C2CN(S(=O)(=O)c3ccc(C)cc3)C(c3cccc(Cl)c3)CC2N(S(=O)(=O)c2ccc(Cl)cc2)C(c2ccccc2)C1 (centres undefined) | nt | i | nt | 32 | i
CC1CCCC(NC(=O)COC(=O)Cc2cn3ccsc3n2)C1C (centres undefined) | i | 15 | nt | nt | i
C[C@H]1CN([C@@H](C)CO)C(=O)c2cccc(NC(=O)CCCCCC(=O)Nc3ccccc3N)c2O[C@@H]1CN(C)C | i | i | nt | 23 | i
O=C(C1CCC1)N1CC[C@@H]2[C@H](CO)Nc3ccc(C#Cc4ccc(F)cc4)cc3[C@@H]21 | i | i | nt | i | i
CCCCN1C[C@H](Cc2ccccc2)[C@@H](CC(=O)Nc2ccc(OC)cc2)C1=O | i | i | i | i | i
Cc1cccc(C(O)c2ncc(-c3ccccc3Cl)[nH]2)c1C (centres undefined) | i | nt | i | i | i
C[C@H]1CN([C@@H](C)CO)C(=O)c2cc(NC(=O)CCC(F)(F)F)ccc2O[C@H]1CN(C)C(=O)Nc1ccc2c(c1)OCO2 | i | i | i | i | i
CC1(C)CC(NC(=O)CCC2CCCC2)CC(C)(C)N1 | i | nt | 106 | nt | nt
Cc1ccc2cc(CN(Cc3ccco3)C(=O)c3ccccc3)c(=O)[nH]c2c1C | i | nt | 137.4 | nt | nt
C[C@@H](NC(=O)[C@@H]1CCCN1C(=O)OC(C)(C)C)c1ccccc1 | nt | i | nt | i | i
CC(=O)N(C)C[C@@H]1Oc2cc(-c3ccccc3C)ccc2S(=O)(=O)N([C@@H](C)CO)C[C@H]1C | i | i | i | i | i
CCC1CCCCN1CCCNC(=O)c1c(O)nc2ccccn2c1=O (centres undefined) | i | 31.9 | i | i | i
COc1ccc2c3c([nH]c2c1)[C@H](CO)N(C(=O)c1cnccn1)CC31CCN(S(C)(=O)=O)CC1 | i | i | nt | 68.2 | i
C[C@@H]1CN([C@@H](C)CO)C(=O)Cc2cc(NC(=O)CCC(F)(F)F)ccc2O[C@H]1CN(C)Cc1ccncc1 | i | i | i | nt | i
C[C@H](CO)N1C[C@H](C)[C@H](CN(C)C)Oc2cc(C3=CCCC3)ccc2S1(=O)=O | nt | i | i | i | 97.7
SMILES | PGC1a acetyl inh | SIRT5 inh | C2C12 statin | DENV2 CPE | S100A4 MyoIIA
COc1cc(/C=N/NC(=O)c2ccc(CN3C(=O)c4cccc5cccc3c45)cc2)cc(OC)c1O | i | i | 87.3 | i | i
Cc1cccc(C)c1OCC(=O)OC/C(O)=C(\C#N)c1nc2ccccc2[nH]1 | i | nt | nt | 33 | i
Cc1ccc2[nH]c(-c3cccc(F)c3)cc(=O)c2c1 | nt | i | i | nt | i
C=CC[C@@H](OC(=O)Nc1ccc(SC)cc1)c1ccc(OCCO)cc1 | i | i | nt | i | i
CCC(=O)N1[C@H](CO)[C@H](c2ccc(-c3ccccc3)cc2)[C@H]1CN(CC)C(C)=O | i | 30.0 | i | i | i
OC[C@H]1[C@@H](c2ccccc2)C2(CN(Cc3cccnc3)C2)N1Cc1ccncc1 | i | i | nt | i | i
CCC1=C(OC(=O)N(CC)CC)N2C(=O)OC(=NCCOC)[C@]2(Cc2ccccc2)[C@H]2C1=CC[C@H]1C(=O)N(C)C(=O)[C@H]12 | i | nt | i | i | i
COc1ccc(-c2ccc([C@H]3[C@@H](C#N)N(C(=O)C4CC4)[C@@H]3CO)cc2)cc1 | i | i | i | 56 | i
O=C(C[C@H]1C=C[C@H](NC(=O)CN2CCOCC2)[C@H](CO)O1)NCCc1ccccc1 | i | 17.0 | i | i | i
Cc1ccc(S(=O)(=O)N[C@H]2CC[C@H](CCNS(=O)(=O)Cc3ccccc3)O[C@H]2CO)cc1 | i | i | i | i | i
CCOC(=O)C(C)n1cnc2c(nnn2-c2ccc(C)cc2)c1=O (centres undefined) | 67 | nt | i | nt | nt
COc1ccc(CNC(=O)C[C@@H]2C=C[C@@H](NC(=O)c3ccc4c(c3)OCO4)[C@H](CO)O2)cc1 | i | i | i | 44 | i
O=C(C[C@@H]1CC[C@@H](NC(=O)c2ccncc2)[C@H](CO)O1)Nc1ccccc1 | i | i | i | i | i
CCCN1C(=S)SC(C)(C)C1/[N+]([O-])=C/c1cccnc1 (centres undefined) | i | nt | i | nt | nt
CCC1=C(OC(=O)N(CC)CC)N2C(=O)OC(=NCCOC)[C@]2(Cc2ccccc2)[C@H]2C1=CC[C@H]1C(=O)N(CC)C(=O)[C@H]12 | nt | nt | i | 21 | i
CCCc1cn(CC[C@H]2CC[C@@H](NC(=O)C3CCCCC3)[C@H](CO)O2)nn1 | i | i | i | i | i
CC(C)NC(=O)N1CC(=O)N2[C@H](CO)[C@H](c3ccc(C#CCN(C)C)cc3)[C@@H]2C1 | i | i | nt | 23 | i
CCc1ccc(Nc2n[n+](-c3ccccc3)c(-c3ccc(C(=O)O)cc3)s2)cc1 | nt | nt | i | 22.9 | i
CCCCCN(C(=O)CCC(=O)OCC(=O)c1ccc(CCC)cc1)c1c(N)n(CCCC)c(=O)[nH]c1=O | i | 30 | i | i | i
COc1cc(OC)cc(C(=O)N2CCC(N3CCN(c4ccccc4OC)CC3)CC2)c1 | nt | 24 | nt | i | i
C[C@@H]1COC(=O)[C@@H](CC(=O)OC(C)(C)C)C/C=C\C[C@@H](CC(=O)NCCO)C(=O)N1 | nt | i | i | 24 | i
CC1Cc2ccccc2N1C(=O)CSc1nc(-c2ccccc2)cs1 (centres undefined) | nt | i | nt | i | i
CCC(=O)N1CC(=O)N2[C@H](CO)[C@H](c3ccc(-c4ccccc4C)cc3)[C@@H]2C1 | i | i | nt | i | i
C/C=C/c1ccc([C@@H]2[C@@H](CO)N[C@@H]2CN(CC(C)C)C(=O)c2ccccn2)cc1 | i | 18 | i | i | nt
C[C@H](CO)N1C[C@H](C)[C@H](CN(C)S(=O)(=O)c2cccs2)Oc2ncc(-c3ccccc3)cc2C1=O | i | i | i | i | i
O=c1c2c3c(sc2nc2n1CCCS2)CCCC3 | i | nt | 114.0 | nt | nt
O=C(NCCN1CCCC(O)C1)c1cc(COc2ccc(F)cc2Cl)on1 (centres undefined) | i | 24.3 | i | i | i
